The species named for assay [1] is Homo sapiens. Briefly: Adsorbed radiation dose value was calculated to human spleen. Format: functional. An outline of the steps:
(§1)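 Human absorbed radiation dose estimated by the standard MIRD method from rat tissue distribution (% dose/g, 1 h–21 days) and excretion data. Excretion came from three individually caged female rats, with urine and feces collected daily over 21 days.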

For assay [2], the species on record is Homo sapiens. As to the kind of experiment: Adsorbed radiation dose value was calculated to human liver. Format: functional. The method in brief:
as §1

The species named for assay [3] is Homo sapiens. As to the kind of experiment: Adsorbed radiation dose value was calculated to human ovaries. The assay is classed as functional, Female gonad. An outline of the steps: as §1
The species named for assay [4] is Homo sapiens. Briefly: Adsorbed radiation dose value was calculated to human kidney. The assay is classed as functional. The method in brief: as §1
The species named for assay [5] is Homo sapiens. Briefly: Adsorbed radiation dose value was calculated to human total body. Format: functional. The method in brief:
as §1

The species named for assay [6] is Homo sapiens. Briefly: Adsorbed radiation dose value was calculated to human adrenal. The assay is classed as functional. An outline of the steps:
as §1

The species entered for assay [7] is Homo sapiens. As to the kind of experiment: Adsorbed radiation dose value was calculated to human pancreas. The assay is classed as functional. The method in brief: as §1
For assay [8], the species on record is Homo sapiens. As to the kind of experiment: Adsorbed radiation dose value was calculated to human small intestine. Format: functional. The method in brief:
as §1

Assay [9] is filed under the species Homo sapiens. As to the kind of experiment: Adsorbed radiation dose value was calculated to human lungs. The assay is classed as functional. The method in brief:
as §1

Assay [10] in a line: Adrenal/Tissue ratio calculated from percent dose per gram of tissue determined after 1 day intravenous administration from lung. Format: functional. An outline of the steps:
(§2)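 Female Fischer 344 rats (160–180 g), fed ad libitum. Steroid dissolved in EtOH, formulated in Tween 80–EtOH–saline, 5–10 μCi in 1 mL given into a lateral tail vein under light Et₂O anesthesia. Organs removed 1 day post-injection, rinsed, blotted, weighed and gamma counted, 3 rats per time point. Ratios taken from adrenal vs tissue % dose/g.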

Assay [11] is described as follows: Adrenal/Tissue ratio calculated from percent dose per gram of tissue determined after 1 day intravenous administration from kidney. The assay is classed as functional. An outline of the steps: as §2
A short description of assay [12]: Adrenal/Tissue ratio calculated from percent dose per gram of tissue determined after 1 day intravenous administration from blood. Format: functional. An outline of the steps:
as §2

Assay [13] is described as follows: Adrenal/Tissue ratio calculated from percent dose per gram of tissue determined after 1 day intravenous administration from ovaries. The assay is classed as functional. The method in brief:
as §2

Assay [14] is described as follows: Adrenal/Tissue ratio calculated from percent dose per gram of tissue determined after 1 day intravenous administration from pancreas. Format: functional. The method in brief:
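Female Fischer 344 rats (160–180 g), food and water ad libitum, lightly anaesthetized with Et2O. [75Se]-labelled steroid was given in Tween 80–EtOH–saline, 5–10 μCi, by lateral tail-vein injection. Rats were killed by decapitation under Et2O; organs were rinsed, blotted, weighed and gamma-counted. Adrenal/tissue ratio is from % dose/g, mean of three rats per time point.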

The nature of assay [15]: Adrenal/Tissue ratio calculated from percent dose per gram of tissue determined after 1 day intravenous administration from spleen. The assay is classed as functional. The method in brief:
as §2

Assay [16] is described as follows: Adrenal/Tissue ratio calculated from percent dose per gram of tissue determined after 1 day intravenous administration from liver. The assay is classed as functional. An outline of the steps:
as §2

Turning to `CC(C)[73Se]CCC[C@H](C)[C@H]1CC[C@H]2[C@@H]3CC=C4C[C@@H](O)CC[C@]4(C)[C@H]3CC[C@]12C`, the Dose is 1.9 rd mCi-1 in the assay filed under Homo sapiens [1]; 1.7 rd mCi-1 in the assay filed under Homo sapiens [2]; 1.2 rd mCi-1 in the assay filed under Homo sapiens [3]; 0.67 rd mCi-1 in the assay filed under Homo sapiens [4]; 0.24 rd mCi-1 in the assay filed under Homo sapiens [5]; 1.6 rd mCi-1 in the assay filed under Homo sapiens [6]. The Dose was 0.5 rd mCi-1 in the assay filed under Homo sapiens [7], 0.64 rd mCi-1 in the assay filed under Homo sapiens [8] and 1.7 rd mCi-1 in the assay filed under Homo sapiens [9].
With `CC(C)[Te]CCCC(C)C1CCC2C3CC=C4CC(O)CCC4(C)C3CCC12C` (stereo unspecified), the Ratio in assay [10] is given as 18.7; in [11] it was 56.2; in [12], 54.8; in [13], 4.9; in [14], 122; in [15], 14. Also, the Ratio in assay [16] is recorded as 27.1.

The record behind these values is ChEMBL document CHEMBL1122384, “Synthesis and evaluation of 24-(isopropyl[75Se]seleno)chol-5-en-3 beta-ol” (J Med Chem, 1983).
